Results: PMC2863310 (Pigment cell & melanoma research, 2009)
Residues, ends and D or L forms follow the SMILES beside them. *: point of attachment. Cbz = O=C(OCc1ccccc1)*

Columns and labels:
Siah2 [1] = target: T1, Siah2 (Mus musculus, UniProt Q06986); assay: In vivo auto-ubiquitination of Siah2 in 293T cells; format: cell-based; conditions: MEN 25 µM or MG132 40 µM, 6 h
T1 sequence (Q06986 1-325): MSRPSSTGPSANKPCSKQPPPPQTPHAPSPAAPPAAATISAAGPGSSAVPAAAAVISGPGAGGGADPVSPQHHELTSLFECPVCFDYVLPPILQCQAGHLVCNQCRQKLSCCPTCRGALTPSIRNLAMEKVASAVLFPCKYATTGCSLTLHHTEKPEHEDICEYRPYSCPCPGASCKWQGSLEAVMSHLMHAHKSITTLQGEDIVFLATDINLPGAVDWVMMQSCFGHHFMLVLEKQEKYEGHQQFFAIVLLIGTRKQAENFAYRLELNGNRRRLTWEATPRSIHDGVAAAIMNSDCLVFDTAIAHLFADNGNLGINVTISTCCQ
In short: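 293T cells (DMEM, 10% BS) were co-transfected with Flag-Siah2 with or without HA-ubiquitin and treated 24 h later. Cells were lysed in 2% SDS/TBS at 95°C for 10 min, diluted ninefold in 1% Triton X-100/2 mM EDTA, sonicated, precleared with protein G and clarified. Anti-Flag immunoprecipitation used 2 mg protein overnight at 4°C. After stringent washes, 8% SDS-PAGE was blotted with anti-HA and reprobed with anti-Flag.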

GST-Siah2 [2] = target: T2, GST-Siah2 (Mus musculus, UniProt Q06986); assay: Meso Scale electro-chemiluminescent Siah2 self-ubiquitination assay; format: biochemical
T2 sequence (Q06986 1-325): T1 sequence (Q06986 1-325)
In short: (§1)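 Electrochemiluminescent format. GST-Siah2 or GST-RNF5 (5 pM final) is adsorbed onto glutathione-coated wells. Test compound is added in 100% DMSO. Reaction is started with a pre-charged ubiquitin-E1-E2 mix and runs 1 h at room temperature, then is stopped by Tris-buffered washes. SULFO-Tag antibody to ubiquitinated proteins is added and the signal is read. Library tested at 100 µM; hits confirmed by dose-response curves.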

GST-RNF5 [3] = target: T3, GST-RNF5 (Homo sapiens, UniProt Q99942); assay: Meso Scale electro-chemiluminescent RNF5 ubiquitination assay; format: biochemical
T3 sequence (Q99942 whole entry): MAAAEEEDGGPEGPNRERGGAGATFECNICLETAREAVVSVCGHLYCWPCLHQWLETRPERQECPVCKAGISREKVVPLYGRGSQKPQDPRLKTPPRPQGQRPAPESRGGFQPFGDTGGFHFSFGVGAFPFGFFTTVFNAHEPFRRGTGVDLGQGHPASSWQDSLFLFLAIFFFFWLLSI
In short: as §1

GST-Siah2 [4] = target: T2, GST-Siah2; assay: In vitro ubiquitination assay, Western blot with anti-ubiquitin; format: biochemical
In short: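 GST-Siah2 (with GST-RNF5 and GST-Siah2 RING mutant in parallel), bacterially expressed, glutathione-purified. Reactions on glutathione beads in 50 mM Tris-HCl pH 8.0, 5 mM MgCl2, 0.5 mM DTT, 2 mM NaF, with HA-ubiquitin (2 µg), 2 mM ATP, E1 (50 ng) and His-UbcH5b (250 ng), 45 min, 37°C, with shaking. Test compound at 100 µM or a concentration series. Read-out: 8% SDS-PAGE, anti-ubiquitin blot; anti-GST for input.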

GST-RNF5 [5] = target: T3, GST-RNF5; assay: In vitro ubiquitination assay, Western blot with anti-ubiquitin; format: biochemical; conditions: 100 µM
In short: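 Bacterially expressed GST-RNF5 was purified on glutathione resin. The reaction buffer was 50 mM Tris-HCl pH 8.0, 5 mM MgCl2, 0.5 mM DTT and 2 mM NaF, with HA-ubiquitin (2 µg), 2 mM ATP, E1 (50 ng) and purified His-UbcH5b E2 (250 ng). Test compound was present at 100 µM, and reactions ran 45 min at 37°C.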

Siah1 = target: T4, Siah1 (Mus musculus, UniProt P61092); assay: Siah1 ubiquitin ligase activity; format: biochemical
T4 sequence (P61092 1-282): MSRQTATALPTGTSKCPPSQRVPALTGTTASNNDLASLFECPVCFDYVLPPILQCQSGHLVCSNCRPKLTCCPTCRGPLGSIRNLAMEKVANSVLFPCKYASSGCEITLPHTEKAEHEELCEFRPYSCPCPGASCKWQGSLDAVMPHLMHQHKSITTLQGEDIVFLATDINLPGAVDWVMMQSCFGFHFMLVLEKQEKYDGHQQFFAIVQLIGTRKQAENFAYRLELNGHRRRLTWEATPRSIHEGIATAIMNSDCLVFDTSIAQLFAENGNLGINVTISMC

Siah2 [6] = target: T1, Siah2; assay: Siah steady-state levels in transfected 293T cells; format: cell-based
In short: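 293T cells (DMEM, 10% BS) were transiently transfected with HA-Siah2 or Flag-Siah1a (1 µg) by calcium phosphate or Lipofectamine. They were treated 24 h later with test compound at several concentrations, with DMSO as control. Lysates were immunoblotted for the tag with β-actin as loading control, using fluorescent secondary antibodies and infrared scanning.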

PHD3 = PHD3 level and half-life; format: cell-based, mouse
In short: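 Immortalized MEFs are kept in 10% FBS with 0.1 mM non-essential amino acids and 0.2 mM 2-mercaptoethanol. Cells get test compound (25 µM), with or without 5 mM N-acetyl L-cysteine. PHD3 is blotted after 1% O2, 5 h; Spry2 under normoxia; HIF-1α in nuclear extracts. β-actin/lamin A are loading controls. For half-life, cycloheximide (20 µg/ml) is added after 5 h hypoxia and cells are harvested over time.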

SPRY2 = assay: Spry2 expression in 293T cells transfected with Myc-Spry2 and HA-Siah2; format: cell-based; conditions: 5 h
UACC903 melanoma cells = assay: Spry2 and pERK levels in UACC903 melanoma cells; format: cell-based, human; conditions: 5 h
In short: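 UACC903 human melanoma cells are treated 5 h with a concentration series of test compound. Blots are probed overnight at 4°C and detected with fluorescent secondary antibodies. Total ERK or β-actin serves as loading control.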

HIF-1α [7] = assay: HIF-1α protein level in 293T cells; format: cell-based; conditions: hypoxia 1% O2, 5 h
HIF-1α [8] = assay: HIF-1α protein level in SW1 melanoma cells; format: cell-based; conditions: SW1 mouse melanoma cells, hypoxia 1% O2, 5 h
SW1 melanoma cells = assay: Semi-quantitative RT-PCR of HIF-1α and VEGF transcripts; format: cell-based, mouse
VEGF = VEGF secretion from SW1 melanoma cells; format: cell-based, mouse; conditions: 10 h, ELISA
[9] = tested on: Human Microvascular Endothelial Cells (HMVEC); assay: HMVEC tube formation with conditioned medium of treated SW1 cells; format: cell-based; conditions: medium from SW1 cells treated 10 h under hypoxia; read after 16 h
GST-Siah2 [10] = target: T2, GST-Siah2; assay: In vitro protein-binding assay of GST-Siah2 with PHYL or Spry2
In short: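 GST-Siah2 was affinity-purified onto glutathione-Sepharose 4B beads. Spry2 and PHYL were made by coupled in vitro transcription/translation in reticulocyte lysate with [35S]-methionine and mixed with the GST fusion on glutathione beads. Bound protein was resolved on 12% SDS-PAGE and detected by autoradiography.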

UACC903 melanoma tumors = assay: UACC903 melanoma xenograft in nude mice; format: in vivo, mouse
In short: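 UACC903 cells (1 × 10^6 in 100 µl PBS) are injected s.c. into the flank of 4-week-old male nude mice. From 1 week, test compound (2, 5 or 10 mg/kg; 0.1% DMSO final) is given i.p. twice weekly for 4 weeks, with tumors measured twice weekly. Harvested tumors: Z-fix, IHC for HIF-1α/pERK (HRP polymer, DAB, hematoxylin), TUNEL (peroxidase kit), and pERK/total ERK immunoblots.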

`CC(C)C[C@@H](C=O)NC(=O)[C@H](CC(C)C)NC(=O)[C@H](CC(C)C)NC(=O)OCc1ccccc1` [MG132] (Cbz-Leu-Leu-Leu-aldehyde) was tested, and the “Siah2 ubiquitination in vivo” value (Siah2 [1]) was “increased the ubiquitinated and unubiquitinated forms of Siah2”.
In the case of `CC1=CC(=O)c2ccccc2C1=O` [compound 1, menadione], the IC50 (GST-Siah2 [2]) is reported as 20 µM, the IC50 (GST-RNF5 [3]) is reported as over 100 µM and the “Siah2 auto-ubiquitination in vitro” value (GST-Siah2 [4]; 100 µM, new lots of compounds, Western blot) is reported as “strongest degree of Siah2 inhibition”. The “Siah2 auto-ubiquitination in vitro, dose dependence” value (GST-Siah2 [4]; GST-Siah2 on glutathione beads, increasing concentrations) was “attenuated in a dose-dependent manner”, the “RNF5 self-ubiquitination in vitro” value (GST-RNF5 [5]) was “did not reduce RNF5 self-ubiquitination activity” and the “Siah1 ubiquitin ligase activity” value (Siah1) was “attenuated Siah1 ubiquitin ligase activity”. For the same compound, the “steady-state levels of Siah2 / Siah1a” value (Siah2 [6]) was “increase the steady-state levels of Siah2”, the “Siah2 ubiquitination in vivo” value (Siah2 [1]) was “effectively inhibits Siah2 ubiquitination in vivo” and the “stabilization of PHD3 or Spry2, effect on HIF-1α, in presence of ROS scavenger” value (PHD3; MEF cells, 25 µM with 5 mM N-acetyl cysteine) was “not affected”. For the same compound, the “steady state levels of endogenous PHD3” value (PHD3; MEF cells, hypoxia 1% O2, 5 h, increasing concentrations) was “corresponding increase in the steady state levels of endogenous PHD3”, the “increase of PHD3 or Spry2 expression in Siah KO cells” value (PHD3; Siah2 KO and Siah2/Siah1a DKO MEF, 25 µM) was “attenuated in the Siah2 KO and completely abolished in the Siah2/1a DKO cells” and the “Siah2-dependent decrease in SPRY2 expression” value (SPRY2) was “attenuated Siah2-dependent decrease in SPRY2 expression”. The “ERK activity / phosphorylation” value (UACC903 melanoma cells) was “ERK activity was decreased”, the SPRY2 level (UACC903 melanoma cells) was “increase in SPRY2 level” and the HIF-1α expression (HIF-1α [7]) was “reduced the expression of HIF-1α in a dose-dependent manner”. The HIF-1α expression (HIF-1α [8]) was “effectively reduced the level of HIF-1α expression”, the “level of HIF-1α transcripts” value (SW1 melanoma cells) was “did not alter the level of HIF-1α transcripts” and the “transcription of VEGF” value (SW1 melanoma cells) was “inhibited the transcription of the HIF-1α target gene, VEGF”. For the same compound, the “level of VEGF secreted” value (VEGF) was “proportionally reduced”, the “tube formation of HMVEC cells” value [9] was “dose-dependent decrease in tube formation” and the “association of Siah2 with PHYL or Spry2” value (GST-Siah2 [10]) was “without affecting the association with PHYL or Spry2”. The “pERK levels in tumors” value (UACC903 melanoma tumors; IHC and immunoblot of xenograft tumors) was “effectively reduced the levels of pERK”, the “HIF-1α expression in tumors” value (UACC903 melanoma tumors; IHC of xenograft tumors) was “lower levels of HIF-1α expression” and the “degree of apoptosis in tumors (TUNEL)” value (UACC903 melanoma tumors; xenograft tumors) was “found to be higher”.
